Source: ChEMBL document CHEMBL2434865, “The influence of positional isomerism on G-quadruplex binding and anti-proliferative activity of tetra-substituted naphthalene diimide compounds” (Bioorg Med Chem, 2013)
pIC50: −log10 of the molar value.

Assays:
[1] = species: Homo sapiens; experiment: Binding affinity to human HSP90B 5'-FAM-GGGCGGGCCAAAGGGAAGGGG-TAMRA-3' at 2 uM after 3 hrs by HT-FRET assay
Outline: (§1)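 Oligonucleotides were diluted from 50 µM stock to 400 nM in 60 mM potassium cacodylate pH 7.4, annealed at 95 °C for 10 min, then cooled to RT over 3 h. Ligand came from a 10 mM aqueous stock, was diluted to twice the final level in buffer and mixed 1:1 with DNA, in triplicate. FAM excitation was 450–495 nm and emission 515–545 nm, read every 0.5 °C from 30–100 °C with a 30 s hold. Tm is the first-derivative maximum of the smoothed, normalized curve; ΔTm is relative to DNA without ligand.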

[2] = Cytotoxicity against human 786-O cells after 96 hrs by SRB assay; format: functional, cell-based; conditions: 786-0, 96 h
Outline: (§2)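 Monolayer cultures were kept at 37 °C in humidified 5% CO2. Media were RPMI 1640 with 2 mM glutamine, 10% FCS and 1 mM pyruvate for 786-O, and MEM with 2 mM glutamine, 1% amino acids and 10% FCS for WI-38. Cells were exposed to compound over a concentration range for 96 h. Cells were fixed with TCA, stained with SRB, dissolved in 10 mM Tris and read at 540 nm. Values were normalized to untreated controls, and IC50 was interpolated as 50% absorbance reduction.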

[3] = species: Homo sapiens; experiment: Binding affinity to human HSP90B 5'-FAM-GGGCGGGCCAAAGGGAAGGGG-TAMRA-3' at 1 uM after 3 hrs by HT-FRET assay; outline: as §1
[4] = system: PANC-1; experiment: Cytotoxicity against human PANC1 cells after 96 hrs by SRB assay; format: functional, cell-based; conditions: PANC-1, 96 h
Outline: (§3)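 For A549, MCF7, MIA PaCa2 (DMEM with 2 mM glutamine and 10% FCS) and PANC1 (same DMEM), 1000–4000 cells per well were seeded and left 24 h. Compound was added over a concentration range for 96 h at 37 °C in 5% CO2. Cells were fixed with 10% TCA (30 min, 4 °C) and stained with 0.4% SRB in 1% acetic acid for 15 min. Dye was dissolved in 10 mM Tris and read at A540. IC50 was interpolated as the level giving 50% absorbance loss versus untreated cells.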

[5] = species: Homo sapiens; experiment: Binding affinity to human HSP90A 5'-FAM-GGGCCAAAGGGAAGGGGTGGG-TAMRA-3' at 2 uM after 3 hrs by HT-FRET assay; outline: as §1
[6] = species: Homo sapiens; experiment: Binding affinity to human telomeric quadruplex 5'-FAM-GGGTTAGGGTTAGGGTTAGGG-TAMRA-3' at 1 uM after 3 hrs by HT-FRET assay; outline: as §1
[7] = system: MCF7; experiment: Cytotoxicity against human MCF7 cells after 96 hrs by SRB assay; format: functional, cell-based; conditions: MCF7, 96 h; outline: as §3
[8] = species: Homo sapiens; experiment: Binding affinity to human T-loop 5'-FAM-TATAGCTATATTTTTTTATAGCTATATAMRA-3' at 1 uM after 3 hrs by HT-FRET assay; outline: as §1
[9] = Cytotoxicity against human RCC4 cells after 96 hrs by SRB assay; format: functional, cell-based; conditions: RCC4, 96 h
[10] = species: Homo sapiens; experiment: Binding affinity to human T-loop 5'-FAM-TATAGCTATATTTTTTTATAGCTATATAMRA-3' at 2 uM after 3 hrs by HT-FRET assay; outline: as §1
[11] = system: WI-38; experiment: Cytotoxicity against human WI38 cells after 96 hrs by SRB assay; format: cell-based; conditions: WI-38, 96 h; outline: as §2
[12] = species: Homo sapiens; experiment: Binding affinity to human HSP90A 5'-FAM-GGGCCAAAGGGAAGGGGTGGG-TAMRA-3' at 1 uM after 3 hrs by HT-FRET assay; outline: as §1
[13] = system: A549; experiment: Cytotoxicity against human A549 cells after 96 hrs by SRB assay; format: functional, cell-based; conditions: A549, 96 h; outline: as §3
[14] = system: MIA PaCa-2; experiment: Cytotoxicity against human MIAPaCa2 cells after 96 hrs by SRB assay; format: functional, cell-based; conditions: MIA PaCa-2, 96 h; outline: as §3
[15] = species: Homo sapiens; experiment: Binding affinity to human telomeric quadruplex 5'-FAM-GGGTTAGGGTTAGGGTTAGGG-TAMRA-3' at 2 uM after 3 hrs by HT-FRET assay; outline: as §1
[16] = system: PANC-1; experiment: Ratio of IC50 for human MIAPaCa2 cells to IC50 for human PANC1 cells; format: functional

ΔTm [1] [°C]	ΔTm [3] [°C]	ΔTm [5] [°C]	ΔTm [6] [°C]	ΔTm [8] [°C]	ΔTm [10] [°C]	ΔTm [12] [°C]	ΔTm [15] [°C]	SMILES	pIC50 [2]	pIC50 [4]	pIC50 [7]	pIC50 [9]	pIC50 [11]	pIC50 [13]	pIC50 [14]	Ratio IC50 [16]
34	30	36	29	5	9	34	34	CN1CCN(CCCN2C(=O)c3cc(NCCCN4CCOCC4)c4c5c(cc(NCCCN6CCOCC6)c(c35)C2=O)C(=O)N(CCCN2CCN(C)CC2)C4=O)CC1	6.36	8.70	7.85	6.21	6.52	8.15	7.30	
								CN1CCN(CCCNc2cc3c4c(c(NCCCN5CCN(C)CC5)cc5c4c2C(=O)N(CCCN2CCOCC2)C5=O)C(=O)N(CCCN2CCOCC2)C3=O)CC1		8.52						5
17	13	23	< 2	0	0	21	15	CN1CCN(CCCN2C(=O)c3cc(NC[C@@H]4CCCO4)c4c5c(cc(NC[C@H]6CCCO6)c(c35)C2=O)C(=O)N(CCCN2CCN(C)CC2)C4=O)CC1	6.41	5.82	6.25	5.52	5.64	6.80	7.02	
23	3	27	< 2	0	0	2	22	CN1CCN(CCCN2C(=O)c3cc(NCC4CCOCC4)c4c5c(cc(NCC6CCOCC6)c(c35)C2=O)C(=O)N(CCCN2CCN(C)CC2)C4=O)CC1	6.54	5.96	6.29	5.66	5.55	6.34	6.86	
26	22	24	< 2	0	0	22	16	COCCCNc1cc2c3c(c(NCCCOC)cc4c3c1C(=O)N(CCCN1CCN(C)CC1)C4=O)C(=O)N(CCCN1CCN(C)CC1)C2=O	4.79	5.60	4.76	5.12	< 4.60	5.24	5.15	
32	28	36	26	2	8	33	31	CN1CCN(CCN2C(=O)c3cc(NCCCN4CCOCC4)c4c5c(cc(NCCCN6CCOCC6)c(c35)C2=O)C(=O)N(CCN2CCN(C)CC2)C4=O)CC1	6.80	8.30	7.68	6.52	6.74	7.70	8.30	
